Marks after values point to notes of the source that are not given here.
Tests used:
healthy male subjects [1] = assay: Serum neuro-endocrine hormones; type: in vivo, human; details: for Cortisol (ng/ml), LSM CFB / Cortisol (ng/ml), estimate of difference compared to placebo / Prolactin (ng/ml), LSM CFB / Prolactin (ng/ml), estimate of difference compared to placebo: 2 hours post-dose, serum
Outline: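 Serum was sampled pre-dose and at 0.25–36 h after a single dose or placebo in healthy men. Cortisol was measured by validated LC–MS/MS (LLOQ 2.00 ng/mL) and prolactin by time-resolved fluoroimmunoassay (LLOQ 0.260 ng/mL). Values were ln-transformed and analysed by MMRM using the 2-h post-dose data, with baseline as covariate and pooled placebo as reference, then back-transformed.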

healthy male subjects [2] = assay: NeuroCart pupillometry; type: in vivo, human; details: 12-hour post-dose period
Outline: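 In healthy men given a single dose or placebo, both eyes were photographed simultaneously with the head in a support. This was done twice pre-dose and at 0.5–10 h post-dose. Change from baseline over 12 h was analysed by MMRM against pooled placebo, with baseline as covariate.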

## CN1CCC23CCCCC2C1Cc1ccc(C(N)=O)cc13 (stereo not drawn) [ALKS 7119, (9α, 13α)‐17‐methylmorphinan‐3‐carboxamide]
Healthy male subjects [1]; 3 mg single oral dose
  Cortisol (ng/ml), LSM CFB: −22.9 % change
  Cortisol (ng/ml), estimate of difference compared to placebo: −3.6 (−31.1, 34.9) P = .83 % change
  Prolactin (ng/ml), LSM CFB: −3.6 % change
  Prolactin (ng/ml), estimate of difference compared to placebo: −3.2 (−26.9; 28.3) P = .82 % change
Healthy male subjects [1]; 10 mg single oral dose
  Cortisol (ng/ml), LSM CFB: 8.9 % change
  Cortisol (ng/ml), estimate of difference compared to placebo: −31.8 (−51.3; −4.5) P = .03 ^* % change
  Prolactin (ng/ml), LSM CFB: −15.3 % change
  Prolactin (ng/ml), estimate of difference compared to placebo: 10.1 (−16.9; 45.9) P = .50 % change
Healthy male subjects [1]; 25 mg single oral dose
  Cortisol (ng/ml), LSM CFB: −20.8 % change
  Cortisol (ng/ml), estimate of difference compared to placebo: −6.2 (−32.9; 31.3) P = .71 % change
  Prolactin (ng/ml), LSM CFB: 8.0 % change
  Prolactin (ng/ml), estimate of difference compared to placebo: −13.6 (−34.8; 14.5) P = .31 % change
Healthy male subjects [1]; 50 mg single oral dose
  Cortisol (ng/ml), LSM CFB: 12.7 % change
  Prolactin (ng/ml), LSM CFB: 66.0 % change
Healthy male subjects [1]; 75 mg single oral dose
  Cortisol (ng/ml), LSM CFB: 36.5 % change
  Cortisol (ng/ml), estimate of difference compared to placebo: −45.5 (−61.1; −23.8) P < .01 ^* % change
  Prolactin (ng/ml), LSM CFB: 63.4 % change
  Prolactin (ng/ml), estimate of difference compared to placebo: −42.9 (−56.9; −24.3) P < .01 ^* % change
Healthy male subjects [1]; 100 mg single oral dose
  Cortisol (ng/ml), LSM CFB: 70.3 % change
  Cortisol (ng/ml), estimate of difference compared to placebo: −56.4 (−68.8; −38.9) P < .01 ^* % change
  Prolactin (ng/ml), LSM CFB: 72.0 % change
  Prolactin (ng/ml), estimate of difference compared to placebo: −45.8 (−59.1; −28.1) P < .01 ^* % change
Healthy male subjects [1]; 125 mg single oral dose
  Cortisol (ng/ml), LSM CFB: 52.6 % change
  Cortisol (ng/ml), estimate of difference compared to placebo: −51.3 (−65.2; −31.8) P < .01 ^* % change
  Prolactin (ng/ml), LSM CFB: 28.0 % change
  Prolactin (ng/ml), estimate of difference compared to placebo: −27.1 (−45.1; −3.3) P = .03 ^* % change
Healthy male subjects [1]; 150 mg single oral dose
  Cortisol (ng/ml), LSM CFB: 84.4 % change
  Cortisol (ng/ml), estimate of difference compared to placebo: −59.7 (−71.2; −43.6) P < .01 ^* % change
  Prolactin (ng/ml), LSM CFB: 106.9 % change
  Prolactin (ng/ml), estimate of difference compared to placebo: −54.9 (−66.0; −40.2) P < .01 ^* % change
Healthy male subjects [1]; 175 mg single oral dose
  Cortisol (ng/ml), LSM CFB: 53.6 % change
  Cortisol (ng/ml), estimate of difference compared to placebo: −51.6 (−65.4; −32.3) P < .01 ^* % change
  Prolactin (ng/ml), LSM CFB: 81.7 % change
  Prolactin (ng/ml), estimate of difference compared to placebo: −48.7 (−61.3; −32.0) P < .01 ^* % change
Healthy male subjects [1]; 200 mg single oral dose
  Cortisol (ng/ml), LSM CFB: 64.7 % change
  Cortisol (ng/ml), estimate of difference compared to placebo: −54.9 (−67.8; −36.9) P < .01 ^* % change
  Prolactin (ng/ml), LSM CFB: 111.3 % change
  Prolactin (ng/ml), estimate of difference compared to placebo: −55.8 (−66.7; −41.5) P < .01 ^* % change
Healthy male subjects [1]; from dose levels ≥50 mg
  Serum cortisol, increase vs placebo (estimate of difference): 51.7 % change
  Serum prolactin, increase vs placebo (estimate of difference): 77.9 % change
Healthy male subjects [2]; 3 mg single oral dose
  Left pupil/iris ratio, LSM CFB: 0.01
  Right pupil/iris ratio, LSM CFB: 0.02
Healthy male subjects [2]; 10 mg single oral dose
  Left pupil/iris ratio, LSM CFB: 0.04
  Right pupil/iris ratio, LSM CFB: 0.03
Healthy male subjects [2]; 25 mg single oral dose
  Left pupil/iris ratio, LSM CFB: 0.04
  Right pupil/iris ratio, LSM CFB: 0.03
Healthy male subjects [2]; 50 mg single oral dose
  Left pupil/iris ratio, LSM CFB: 0.05
  Right pupil/iris ratio, LSM CFB: 0.07
Healthy male subjects [2]; 75 mg single oral dose
  Left pupil/iris ratio, LSM CFB: 0.04
  Right pupil/iris ratio, LSM CFB: 0.03
Healthy male subjects [2]; 100 mg single oral dose
  Left pupil/iris ratio, LSM CFB: 0.04
  Right pupil/iris ratio, LSM CFB: 0.05
Healthy male subjects [2]; 125 mg single oral dose
  Left pupil/iris ratio, LSM CFB: 0.04
